Values after ≈ are worked out from the molar mass of the structure shown.
The compounds below were run on Moraxella catarrhalis (assay: Ratio of linezolid MIC to compound MIC for Moraxella catarrhalis SR26840 clinical isolate). Conditions: not given.
Type: functional

Row | SMILES | Ratio
1 | CC(=S)NC[C@H]1CN(c2ccc(N3CCNN(C(=O)CO)CC3)c(F)c2)C(=O)O1 | 4

These compounds were tested on Enterococcus faecalis (assay: Antibacterial activity against Enterococcus faecalis SR1004 clinical isolate assessed as growth inhibition by CLSI broth microdilution method). Conditions: not given.
Type: functional
In short: (§1)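 MIC by CLSI broth microdilution in cation-adjusted Mueller-Hinton broth; S. pneumoniae medium supplemented with 5% lysed horse blood.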

Row | SMILES | MIC
2 | CC(=S)NC[C@H]1CN(c2ccc(N3CCNN(C(=O)CO)CC3)c(F)c2)C(=O)O1 | 0.5 µg/mL (≈ 1.18 µM)

These compounds were tested on Staphylococcus aureus (assay: Ratio of linezolid MIC to compound MIC for Staphylococcus aureus Smith). Conditions: not given.
Type: functional

Row | SMILES | Ratio
3 | CC(=S)NC[C@H]1CN(c2ccc(N3CCNN(C(=O)CO)CC3)c(F)c2)C(=O)O1 | 4

Each compound was assayed on Enterococcus faecium (assay: Ratio of eperezolid MIC to compound MIC for Enterococcus faecium SR7940 clinical isolate). Conditions: not given.
Type: functional

Row | SMILES | Ratio
4 | CC(=S)NC[C@H]1CN(c2ccc(N3CCNN(C(=O)CO)CC3)c(F)c2)C(=O)O1 | 4

What follows are compounds tested on Enterococcus faecalis (assay: Ratio of linezolid MIC to compound MIC for Enterococcus faecalis SR1004 clinical isolate). Conditions: not given.
Type: functional

Row | SMILES | Ratio
5 | CC(=S)NC[C@H]1CN(c2ccc(N3CCNN(C(=O)CO)CC3)c(F)c2)C(=O)O1 | 4

The compounds below were run on Haemophilus influenzae (assay: Antibacterial activity against Haemophilus influenzae SR27914 clinical isolate assessed as growth inhibition by CLSI broth microdilution method). Conditions: not given.
Type: functional
In short: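 MIC by CLSI broth microdilution using Haemophilus test medium.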

Row | SMILES | MIC
6 | CC(=S)NC[C@H]1CN(c2ccc(N3CCNN(C(=O)CO)CC3)c(F)c2)C(=O)O1 | 2 µg/mL (≈ 4.7 µM)

Each compound was assayed on Staphylococcus aureus (assay: Antibacterial activity against methicillin-resistant Staphylococcus aureus SR3637 infected in JCL/ICR mouse systemic infection model assessed as mortality administered as po measured over 7 days). Conditions: 168 h.
Type: functional
In short: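 Five-week-old male JCL/ICR mice (20–25 g), five per group. Infected intraperitoneally with 0.5 or 1.0 mL bacterial suspension (about 100× LD50). Oral dosing 1 h post-infection. Mortality followed 7 days; ED50 with 95% confidence limits by logit method.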

Row | SMILES | ED50
7 | CC(=S)NC[C@H]1CN(c2ccc(N3CCNN(C(=O)CO)CC3)c(F)c2)C(=O)O1 | > 10 mg/kg

The compounds below were run on Moraxella catarrhalis (assay: Ratio of eperezolid MIC to compound MIC for Moraxella catarrhalis SR26840 clinical isolate). Conditions: not given.
Type: functional

Row | SMILES | Ratio
8 | CC(=S)NC[C@H]1CN(c2ccc(N3CCNN(C(=O)CO)CC3)c(F)c2)C(=O)O1 | 4

These compounds were tested on Staphylococcus aureus (assay: Antibacterial activity against methicillin-resistant Staphylococcus aureus SR3637 infected in JCL/ICR mouse systemic infection model assessed as mortality administered as iv measured over 7 days). Conditions: 168 h.
Type: functional
In short: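 Five-week-old male JCL/ICR mice (20–25 g), five per group. Infected intraperitoneally with 0.5 or 1.0 mL bacterial suspension (about 100× LD50). Intravenous dosing 1 h post-infection. Mortality followed 7 days; ED50 with 95% confidence limits by logit method.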

Row | SMILES | ED50
9 | CC(=S)NC[C@H]1CN(c2ccc(N3CCNN(C(=O)CO)CC3)c(F)c2)C(=O)O1 | 2.95 mg/kg

These compounds were tested on Streptococcus pneumoniae (assay: Ratio of eperezolid MIC to compound MIC for Streptococcus pneumoniae SR26207 clinical isolate). Conditions: not given.
Type: functional

Row | SMILES | Ratio
10 | CC(=S)NC[C@H]1CN(c2ccc(N3CCNN(C(=O)CO)CC3)c(F)c2)C(=O)O1 | 4

These compounds were tested on Haemophilus influenzae (assay: Ratio of linezolid MIC to compound MIC for Haemophilus influenzae SR27914 clinical isolate). Conditions: not given.
Type: functional

Row | SMILES | Ratio
11 | CC(=S)NC[C@H]1CN(c2ccc(N3CCNN(C(=O)CO)CC3)c(F)c2)C(=O)O1 | 4

These compounds were tested on Haemophilus influenzae (assay: Ratio of eperezolid MIC to compound MIC for Haemophilus influenzae SR27914 clinical isolate). Conditions: not given.
Type: functional

Row | SMILES | Ratio
12 | CC(=S)NC[C@H]1CN(c2ccc(N3CCNN(C(=O)CO)CC3)c(F)c2)C(=O)O1 | 4

What follows are compounds tested on Staphylococcus aureus (assay: Antibacterial activity against Staphylococcus aureus SR20549 clinical isolate assessed as growth inhibition by CLSI broth microdilution method). Conditions: not given.
Type: functional
In short: as §1

Row | SMILES | MIC
13 | CC(=S)NC[C@H]1CN(c2ccc(N3CCNN(C(=O)CO)CC3)c(F)c2)C(=O)O1 | 0.5 µg/mL (≈ 1.18 µM)

Each compound was assayed on Staphylococcus aureus (assay: Ratio of linezolid MIC to compound MIC for Staphylococcus aureus SR20549 clinical isolate). Conditions: not given.
Type: functional

Row | SMILES | Ratio
14 | CC(=S)NC[C@H]1CN(c2ccc(N3CCNN(C(=O)CO)CC3)c(F)c2)C(=O)O1 | 4

What follows are compounds tested on Staphylococcus aureus (assay: Ratio of eperezolid MIC to compound MIC for Staphylococcus aureus SR20549 clinical isolate). Conditions: not given.
Type: functional

Row | SMILES | Ratio
15 | CC(=S)NC[C@H]1CN(c2ccc(N3CCNN(C(=O)CO)CC3)c(F)c2)C(=O)O1 | 4

Each compound was assayed on Moraxella catarrhalis (assay: Antibacterial activity against Moraxella catarrhalis SR26840 clinical isolate assessed as growth inhibition by CLSI broth microdilution method). Conditions: not given.
Type: functional
In short: as §1

Row | SMILES | MIC
16 | CC(=S)NC[C@H]1CN(c2ccc(N3CCNN(C(=O)CO)CC3)c(F)c2)C(=O)O1 | 1 µg/mL (≈ 2.35 µM)

What follows are compounds tested on Staphylococcus aureus (assay: Ratio of eperezolid MIC to compound MIC for Staphylococcus aureus Smith). Conditions: not given.
Type: functional

Row | SMILES | Ratio
17 | CC(=S)NC[C@H]1CN(c2ccc(N3CCNN(C(=O)CO)CC3)c(F)c2)C(=O)O1 | 4

The compounds below were run on Staphylococcus aureus (assay: Antibacterial activity against methicillin-resistant Staphylococcus aureus SR3637 assessed as growth inhibition by CLSI broth microdilution method). Conditions: not given.
Type: functional
In short: (§2)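 MIC by CLSI broth microdilution in cation-adjusted Mueller-Hinton broth. Lowest concentration inhibiting growth taken as MIC.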

Row | SMILES | MIC
18 | CC(=S)NC[C@H]1CN(c2ccc(N3CCNN(C(=O)CO)CC3)c(F)c2)C(=O)O1 | 0.25 µg/mL (≈ 0.588 µM)

Each compound was assayed on Enterococcus faecium (assay: Antibacterial activity against Enterococcus faecium SR7940 clinical isolate assessed as growth inhibition by CLSI broth microdilution method). Conditions: not given.
Type: functional
In short: as §1

Row | SMILES | MIC
19 | CC(=S)NC[C@H]1CN(c2ccc(N3CCNN(C(=O)CO)CC3)c(F)c2)C(=O)O1 | 0.5 µg/mL (≈ 1.18 µM)

What follows are compounds tested on Enterococcus faecalis (assay: Ratio of eperezolid MIC to compound MIC for Enterococcus faecalis SR1004 clinical isolate). Conditions: not given.
Type: functional

Row | SMILES | Ratio
20 | CC(=S)NC[C@H]1CN(c2ccc(N3CCNN(C(=O)CO)CC3)c(F)c2)C(=O)O1 | 4

These compounds were tested on Staphylococcus aureus (assay: Antibacterial activity against linezolid-resistant Staphylococcus aureus NRS271 assessed as growth inhibition by CLSI broth microdilution method). Conditions: not given.
Type: functional
In short: as §2

Row | SMILES | MIC
21 | CC(=S)NC[C@H]1CN(c2ccc(N3CCNN(C(=O)CO)CC3)c(F)c2)C(=O)O1 | 8 µg/mL (≈ 18.8 µM)

The compounds below were run on Streptococcus pneumoniae (assay: Ratio of linezolid MIC to compound MIC for Streptococcus pneumoniae SR26207 clinical isolate). Conditions: not given.
Type: functional

Row | SMILES | Ratio
22 | CC(=S)NC[C@H]1CN(c2ccc(N3CCNN(C(=O)CO)CC3)c(F)c2)C(=O)O1 | 4

Each compound was assayed on Staphylococcus aureus (assay: Antibacterial activity against Staphylococcus aureus Smith assessed as growth inhibition by CLSI broth microdilution method). Conditions: not given.
Type: functional
In short: as §1

Row | SMILES | MIC
23 | CC(=S)NC[C@H]1CN(c2ccc(N3CCNN(C(=O)CO)CC3)c(F)c2)C(=O)O1 | 0.25 µg/mL (≈ 0.588 µM)

These compounds were tested on Enterococcus faecium (assay: Ratio of linezolid MIC to compound MIC for Enterococcus faecium SR7940 clinical isolate). Conditions: not given.
Type: functional

Row | SMILES | Ratio
24 | CC(=S)NC[C@H]1CN(c2ccc(N3CCNN(C(=O)CO)CC3)c(F)c2)C(=O)O1 | 4

The compounds below were run on Streptococcus pneumoniae (assay: Antibacterial activity against Streptococcus pneumoniae SR26207 clinical isolate assessed as growth inhibition by CLSI broth microdilution method). Conditions: not given.
Type: functional
In short: as §1

Row | SMILES | MIC
25 | CC(=S)NC[C@H]1CN(c2ccc(N3CCNN(C(=O)CO)CC3)c(F)c2)C(=O)O1 | ≤ 0.063 µg/mL
